ATG4B inh – ATG4B protease inhibitors, primary screen, biochemical, fluorescence, uHTS; ATG4B cleavage of LC3-PLA2, NBD-HPC fluorescence, 1 h; actives 0.51% (n = 340,000); inhibition, % at 8.33 µM; Cysteine protease ATG4B (Homo sapiens), Q9Y4P1; in the data active means inhibition above about 40%
TPT1 inh – Candida albicans TPT1 enzyme inhibitors, primary screen, biochemical, fluorescence polarization | actives 0.81% (n = 300,000) | recombinant caTPT1, FP RNA substrate dephosphorylation | inhibition, % at 5 µM | AID 1962, 2009 | tRNA 2'-phosphotransferase TPT1 (Candida albicans SC5314);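 active means inhibition above the mean of all tested compounds plus 3 SD, set per screening campaign, cut at about 24% in these data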
CSN deneddyl inh – inhibitors of CSN-mediated cullin deneddylation, primary screen, biochemical, fluorescence polarization, uHTS; inhibition, % at 12.5 µM; COP9 signalosome complex subunit 5 (Homo sapiens), Q92905; Purified CSN, SCF-Nedd8-OG deneddylation; actives 0.38% (n = 360,000); AID 651999, 2013;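 active means pattern-corrected inhibition above about 35%, with an unprinted fluorescence ratio check between 0.5 and 1.5, limit read from the data, passing the limit was not always enough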
Target sequence (Q92905 whole entry, looked up, one chain of several): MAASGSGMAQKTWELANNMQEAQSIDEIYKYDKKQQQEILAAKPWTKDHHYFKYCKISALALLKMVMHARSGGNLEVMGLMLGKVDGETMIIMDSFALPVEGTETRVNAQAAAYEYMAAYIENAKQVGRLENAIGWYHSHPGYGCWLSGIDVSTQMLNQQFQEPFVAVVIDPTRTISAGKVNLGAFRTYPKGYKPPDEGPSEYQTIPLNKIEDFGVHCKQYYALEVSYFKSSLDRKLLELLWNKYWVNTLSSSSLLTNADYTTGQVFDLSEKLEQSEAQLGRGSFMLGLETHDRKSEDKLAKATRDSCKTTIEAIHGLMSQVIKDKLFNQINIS
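test system = HEK293T-derived human Csn5 enzyme | amount = 0.24 nM Csn5 enzyme, final concentration | medium = Tris/NaCl/DTT buffer, pH 7.5 | schedule = 90 min reaction at room temperature | signal = FP | evaluation = inhibition of Csn5 cleavage, % | compound dosing = single dose of 12.5 µM compound with 0.25% DMSO | probe or stimulus = 10 nM SCFSkp2-Nedd8OG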
Rpn11 block – Rpn11 (PSMD14) deubiquitinase inhibitors, primary screen, biochemical, fluorescence polarization, uHTS | human 26S proteasome, Ub4-pepOG fluorescence polarization; 20S core pre-blocked with epoxomicin | inhibition, % at 20 µM | actives 0.59% (n = 360,000) | AID 588493, 2011;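 active means inhibition at 20 µM, scaled to each plate's controls, above about 33%, limit read from the data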
HNF4A DNA FP – change in binding of human HNF4A to DNA, primary screen, biochemical, fluorescence polarization, FITC-DNA; 1 h; activity change, % at 10 µM; actives 0.3% (n = 360,000); AID 1224865, 2016; in the data active means activity change above about 30%, passing the limit was not always enough
SENP1 inh – human SENP1 catalytic domain inhibitors, primary screen, biochemical, FRET, uHTS; actives 0.21% (n = 360,000); AID 624204, 2012; recombinant SENP1 catalytic domain, CyPet-SUMO1-YPet FRET cleavage; inhibition, % at 10 µM; Sentrin-specific protease 1 (Homo sapiens), Q9P0U3;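 active means inhibition at least 30% at 10 µM, raw YFP signal under a set limit, fluorescence ratio 0.5 to 1.5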
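Test system: recombinant human SENP1 catalytic domain, His6-tagged / Medium: pH 8 Tris buffer with EDTA, NaCl, BME, BSA, NP40, catalase / Also added: SUMO1 FRET substrate flanked by Cypet and Ypet, 25 nM / Times: 50 min reaction at room temperature / Signal: FRET, CFP and YFP emission / Control set: no-enzyme low control and enzyme-plus-DMSO high control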
Of the large screens only hits and unclear results are named; the others gave an inactive call. Sampled rows, rich in hits. Any-hit rate of the full collection: about 2%.

Cc1ccccc1S(=O)(=O)N1C[C@H]2CON(C)[C@H]2C[C@H]1c1cccc(-c2ccc(C#N)cc2)c1	none (no result: TPT1 inh)
O=C(CSc1nnc2scc(-c3ccccc3)n12)Nc1nsc(-c2ccc(Cl)cc2)n1	CSN deneddyl inh 47
O=C(NCCN1CCC(n2c(=O)[nH]c3ccccc32)CC1)c1ccc(Cl)cc1Cl	none (no result: ATG4B inh, TPT1 inh, Rpn11 block)
CCCCCCNc1ccc(C(=O)OCC)cc1	CSN deneddyl inh 124 (no result: ATG4B inh, TPT1 inh)
CC1(C)Cc2c(c(=S)nc(-c3ccccc3)n2CCCN2CCOCC2)CO1	CSN deneddyl inh 37
CC(C)C[C@H]1CN([C@@H](Cc2ccccc2)CN2CCC[C@@H]2CN2C(=O)C(=O)NC[C@@H]2Cc2ccc(O)cc2)C(=O)C(=O)N1CC1CCCCCC1	CSN deneddyl inh 37 (no result: ATG4B inh, TPT1 inh)
CCN1C(=O)c2cccc3c(NC(=O)c4ccccc4)ccc1c23	none
CCOC(=O)N1CCN(C(=O)/C(=C/c2cccs2)NC(=O)c2ccc(OC)c(OC)c2)CC1	none
Cc1ccc(NCCCCO)cc1C	none
COCCOC(=O)c1c(C)n(C)c2ccc(OC(=O)c3ccccc3F)cc12	none
COC1=C(N)C(=O)c2nc(-c3nc(C(=O)O)c(C)c(-c4ccc(OC)c(OC)c4O)c3N)ccc2C1=O	ATG4B inh 69 (no result: TPT1 inh, CSN deneddyl inh, Rpn11 block, HNF4A DNA FP, SENP1 inh)
Cc1nn(-c2ccccc2)c(N)c1-c1ccccc1	none
CCOC(=O)C1CCN(C(c2cc3ccc(C)c(C)c3[nH]c2=O)c2nnnn2C2CCCCC2)CC1 (stereo not given)	Rpn11 block 31
O=C(O)c1cccc(NC2=Nc3cccc4cccc2c34)c1	none
CCOC(=O)C1C(c2cc(OC)c(OC)c(OC)c2)NC(=S)NC1(O)C(F)(F)F (stereo not given)	CSN deneddyl inh 37
O=c1oc2ccccc2n1CCn1c2ccccc2c2nc3ccccc3nc21	CSN deneddyl inh 52
Cc1nc(C)c(C(=O)N/N=C/c2c[nH]c3ccccc23)s1	none
CCCCCC(=O)N1C[C@H](O)[C@@H](n2cc(COC(=O)c3ccccc3)nn2)C[C@@H]1c1ccc(OC)cc1	none (no result: ATG4B inh, TPT1 inh)
CCOc1ccccc1N1CC(C(=O)NNC(=O)c2ccc(F)cc2)CC1=O (stereo not given)	CSN deneddyl inh active
N#C/C(N=Nc1ccccc1O)=N\Nc1ccccc1O	SENP1 inh 33
C#CCOCCOCCOCCNc1nc(N2CCN(C(=O)CCCCCCCCCCNC(=O)[C@H](CCCCN)n3cc(C)nn3)CC2)nc(N2CCN(C(=O)CCCCCCCCCCNC(=O)[C@@H]([C@H](C)O)n3cc(C)nn3)CC2)n1	none
COCCNC(=O)C1(C)CCN(C(=O)c2sccc2C)C1 (stereo not given)	none (no result: ATG4B inh, TPT1 inh)
O=C(Cc1ccc(S(=O)(=O)N2CCOCC2)s1)N1CCN(S(=O)(=O)c2ccc(Cl)cc2)CC1	none (no result: TPT1 inh)
CC1(C)Cc2cccc(OCC(=O)Nc3ccccc3C(F)(F)F)c2O1	HNF4A DNA FP 40
COc1cc(C2C(C(=O)/C=C/c3ccccc3)=C(O)C(=O)N2c2ccccn2)ccc1O (stereo not given)	HNF4A DNA FP 40 (not shown: Rpn11 block)
O=C(/C=C/c1cn(-c2ccccc2)nc1-c1cccc(Cl)c1)N1CCN(c2ccccn2)CC1	CSN deneddyl inh 153
Cc1oc(-c2ccc(F)cc2)cc1-c1nn2c(-c3ccoc3C)nnc2s1	CSN deneddyl inh 39 (not shown: Rpn11 block)
Cc1[nH]nc2c1C(c1ccco1)C(C#N)=C(N)O2 (stereo not given)	none
CCN1CC(C)(C)N(C(=O)c2ccccc2)CC1(C)C	none (no result: TPT1 inh)
CC1CCN(C(=O)CCNC(=O)Cn2cnc3sc4c(c3c2=O)CCCC4)CC1	CSN deneddyl inh 125
COc1ccc(/C=N/n2cnc3c([nH]c4ccc(F)cc43)c2=O)cc1CN1CCCC1	CSN deneddyl inh 85
COc1cc(/C=C(\NC(C)=O)C(=O)Nc2cccc(O)c2)ccc1OC(C)=O	HNF4A DNA FP 37
Cc1ccc2nc(Cl)c(C3CC(c4cccs4)=NN3C(=O)CCCC(=O)O)cc2c1 (stereo not given)	none
Cc1c(-c2ccc(F)cc2)nc(N)c(C#N)c1-c1cccnc1	none
Cc1ccc(Cc2c(-c3cccc(Br)c3)nc3cc(C)c(Br)c(C)n23)cc1	none (no result: ATG4B inh, TPT1 inh)
